Experimental data taken from ChEMBL document CHEMBL1130133, “Terbenzimidazoles: influence of 2"-, 4-, and 5-substituents on cytotoxicity and relative potency as topoisomerase I poisons” (J Med Chem, 1997).

Key:
[1] = target: T1, DNA topoisomerase 1 (Homo sapiens) (UniProt P11387); test: Topoisomerase I mediated DNA cleavage; format: functional
T1 sequence (whole entry): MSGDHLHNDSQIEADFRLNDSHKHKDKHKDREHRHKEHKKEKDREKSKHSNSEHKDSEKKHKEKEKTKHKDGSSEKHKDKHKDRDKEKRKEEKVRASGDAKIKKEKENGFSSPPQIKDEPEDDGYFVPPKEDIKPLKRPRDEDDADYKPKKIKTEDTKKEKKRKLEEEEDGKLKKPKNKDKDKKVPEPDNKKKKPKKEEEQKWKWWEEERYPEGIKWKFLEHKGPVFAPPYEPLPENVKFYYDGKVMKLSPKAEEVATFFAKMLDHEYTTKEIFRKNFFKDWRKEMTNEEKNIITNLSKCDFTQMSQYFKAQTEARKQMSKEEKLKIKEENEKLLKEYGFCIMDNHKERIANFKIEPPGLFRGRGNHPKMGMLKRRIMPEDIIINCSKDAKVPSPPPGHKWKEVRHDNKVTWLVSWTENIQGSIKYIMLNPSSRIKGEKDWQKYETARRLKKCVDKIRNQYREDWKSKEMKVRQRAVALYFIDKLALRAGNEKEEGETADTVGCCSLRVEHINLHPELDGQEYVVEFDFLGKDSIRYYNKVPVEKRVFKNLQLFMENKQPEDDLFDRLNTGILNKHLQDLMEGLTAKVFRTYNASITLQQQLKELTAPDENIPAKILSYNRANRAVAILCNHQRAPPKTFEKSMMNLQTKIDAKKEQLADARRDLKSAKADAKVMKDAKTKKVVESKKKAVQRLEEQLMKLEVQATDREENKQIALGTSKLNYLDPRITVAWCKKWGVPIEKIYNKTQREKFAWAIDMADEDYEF
How it was run: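 Recombinant human topoisomerase I (expressed in E. coli) was incubated with end-labeled plasmid YEpG DNA and drug for 30 min at 37 °C. Drug was given as 10-fold serial dilutions from 0.01 to 10 µg/mL. Fragments were separated on gels and autoradiographed, typically with 24 h exposure. Cleavage was scored from the strongest specific band and expressed as concentration relative to reference compound (set to 1) giving equal cleavage.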

RPMI 8402 = test: Cytotoxicity using human lymphoblast RPMI 8402 cells.; format: functional, cell-based
How it was run: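 Human lymphoblast RPMI 8402 cells were grown in suspension at 37 °C, 5% CO2, in RPMI with 10% heat-inactivated FBS, 2 mM L-glutamine, penicillin 100 U/mL and streptomycin 0.1 mg/mL. Cells were seeded at 2000/well and exposed continuously to a range of drug concentrations for 4 days, then read by MTT assay. A no-drug control was included, and each assay was run at least twice in six replica wells.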

## COc1ccc(-c2nc3cc(-c4nc5cc(-c6nc7cc(-c8ccccc8)ccc7[nH]6)ccc5[nH]4)ccc3[nH]2)cc1
[1]
  REC: 20
RPMI 8402
  IC50: 380 nM

## c1ccc2cc(-c3ccc4[nH]c(-c5ccc6[nH]c(-c7ccc8[nH]cnc8c7)nc6c5)nc4c3)ccc2c1
[1]
  REC: 1
RPMI 8402
  IC50: 80 nM

## Cc1nc2cc(-c3nc4cc(-c5nc6cc(-c7ccccc7)ccc6[nH]5)ccc4[nH]3)ccc2[nH]1
[1]
  REC: 2
RPMI 8402
  IC50: 110 nM

## CCc1nc2cc(-c3nc4cc(-c5nc6cc(-c7ccccc7)ccc6[nH]5)ccc4[nH]3)ccc2[nH]1
[1]
  REC: 1
RPMI 8402
  IC50: 110 nM

## c1ccc(-c2cccc3[nH]c(-c4ccc5[nH]c(-c6ccc7[nH]cnc7c6)nc5c4)nc23)cc1
[1]
  REC: 5
RPMI 8402
  IC50: 7000 nM

## c1ccc2c(-c3ccc4[nH]c(-c5ccc6[nH]c(-c7ccc8[nH]cnc8c7)nc6c5)nc4c3)cccc2c1
[1]
  REC: 2
RPMI 8402
  IC50: 2100 nM

## c1ccc(-c2ccc3[nH]c(-c4ccc5[nH]c(-c6ccc7[nH]cnc7c6)nc5c4)nc3c2)cc1
[1]
  REC: 1

## CCCc1nc2cc(-c3nc4cc(-c5nc6cc(-c7ccccc7)ccc6[nH]5)ccc4[nH]3)ccc2[nH]1
[1]
  REC: 0.5
RPMI 8402
  IC50: 60 nM

## CC(C)c1nc2cc(-c3nc4cc(-c5nc6cc(-c7ccccc7)ccc6[nH]5)ccc4[nH]3)ccc2[nH]1
[1]
  REC: 0.05
RPMI 8402
  IC50: 60 nM

## c1ccc2cc3[nH]c(-c4ccc5[nH]c(-c6ccc7[nH]cnc7c6)nc5c4)nc3cc2c1
[1]
  REC: > 1000
RPMI 8402
  IC50: > 100000 nM

## COc1ccc(-c2ccc3[nH]c(-c4ccc5[nH]c(-c6ccc7[nH]cnc7c6)nc5c4)nc3c2)cc1
[1]
  REC: 0.5
RPMI 8402
  IC50: 90 nM

## Clc1ccc(-c2ccc3[nH]c(-c4ccc5[nH]c(-c6ccc7[nH]cnc7c6)nc5c4)nc3c2)cc1
[1]
  REC: 2
RPMI 8402
  IC50: 90 nM

## c1ccc(-c2ccc3[nH]c(-c4ccc5[nH]c(-c6ccc7[nH]c(-c8ccccc8)nc7c6)nc5c4)nc3c2)cc1
[1]
  REC: 20
RPMI 8402
  IC50: 60 nM

## c1ccc2c(c1)ccc1[nH]c(-c3ccc4[nH]c(-c5ccc6[nH]cnc6c5)nc4c3)nc12
[1]
  REC: 1
RPMI 8402
  IC50: 25000 nM
